Assay outcomes deposited in PubChem by Broad Institute.
Most compounds without a hit are left out; they make up all but 0.92% or so of the library.
Glyco luc inh = N-linked glycosylation inhibition | D54 ERlucT glycosylation luciferase reporter, 24 h; percent of 100 nM tunicamycin response | AID 588692 | 360,000 tested, 0.23% active | reporter increase, % at 12.5 µM;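 active means mean luciferase reporter signal, scaled so untreated is 0 and the glycosylation-blocking control 100, at or above a set limit in every replicate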;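 further: luciferase carries N-glycosylation sites so blocking glycosylation raises the light; 0% = median of neutral control wells and 100% = median of 100 nM tunicamycin wells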
RAD52 inh = inhibitors of human RAD52 DNA annealing. recombinant RAD52 DNA annealing, FRET fluorescence. inhibition, % at 18.7 µM. 360,000 tested, 0.46% active. AID 651710;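 active means every replicate showing at least 50% inhibition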
MLL AF4-AF9 inh = MLL-AF4/AF9 protein interaction inhibition. P42568. AlphaScreen, biotin-AF4 peptide binding to FLAG-AF9. inhibition, % at 10 µM. 350,000 tested, 0.47% active;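 active means every replicate reaching a set inhibition limit, whatever the replicate mean, cut at about 25% in these data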;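 further: 0% = plate neutral control median and 100% = total signal loss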
Target sequence (P42568 whole entry, looked up): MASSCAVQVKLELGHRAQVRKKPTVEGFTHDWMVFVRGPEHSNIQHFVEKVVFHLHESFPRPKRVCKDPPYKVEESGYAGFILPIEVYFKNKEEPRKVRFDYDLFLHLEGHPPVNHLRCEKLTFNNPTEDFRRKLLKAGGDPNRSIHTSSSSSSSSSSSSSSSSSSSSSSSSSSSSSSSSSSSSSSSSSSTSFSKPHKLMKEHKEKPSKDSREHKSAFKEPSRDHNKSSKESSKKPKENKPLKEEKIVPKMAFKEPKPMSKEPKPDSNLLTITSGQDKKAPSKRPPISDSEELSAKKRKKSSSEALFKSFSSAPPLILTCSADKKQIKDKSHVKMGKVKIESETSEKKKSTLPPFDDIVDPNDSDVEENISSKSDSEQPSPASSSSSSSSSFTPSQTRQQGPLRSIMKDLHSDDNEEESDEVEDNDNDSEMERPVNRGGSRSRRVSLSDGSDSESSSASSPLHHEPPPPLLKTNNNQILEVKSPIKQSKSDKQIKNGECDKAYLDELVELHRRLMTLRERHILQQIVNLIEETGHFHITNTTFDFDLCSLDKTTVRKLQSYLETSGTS
FN deposit inh = fibronectin deposition inhibition; AH1F fibroblasts, Alexa488-fibronectin deposition fluorescence, overnight; inhibition, % at 12.6 µM; 350,000 tested, 0.086% active; AID 743247;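 active means mean inhibition across replicates of 30% or more, regardless of how many single replicates reach that level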;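 further: positive control wells lacked labelled fibronectin entirely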
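Material: AH1F fibroblasts assembling fluorescent fibronectin matrix; amount: 10000 AH1F cells/well; medium: DMEM, 2% serum; reagent: Alexa488-fibronectin, 24 nM final in well; dosing: single compound dose, delivered by pin transfer; incubation: 1 h adhesion, overnight exposure; detection: fluorescence after three HBSS washes, excitation 485 nm, emission 525 nm; measure: fibronectin deposition inhibition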
RAD54 branch = blocks human RAD54 Holliday junction branch migration; inhibition, % at 10.4 µM; Q92698; FAM/BHQ fluorescence; AID 602329; 360,000 tested, 0.14% active;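 active means mean normalized replicate activity at least 40 and at least half of replicates scoring 40 or more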;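 further: 0% = median of neutral control wells and 100% = median of positive control wells; inhibitors cause a drop in the FAM fluorescence signal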
* = called active by the depositor.

For CN(C)CC#Cc1ccc([C@H]2[C@H]3CN(C(=O)CN(C)C)CCCCN3[C@H]2CO)cc1 the results were RAD52 inh 57.2*, MLL AF4-AF9 inh -0.5 and RAD54 branch -17.6.
Cc1ccc(S(=O)(=O)/N=C2\C=C(Nc3cccc(C(=O)O)c3)C(=O)c3ccccc32)cc1 was read as Glyco luc inh 2.2, RAD52 inh 2.3, MLL AF4-AF9 inh 7.7, FN deposit inh 3.3 and RAD54 branch 4.5.
Screening C#CCOCCOCCOCCNc1nc(N2CCN(C(=O)[C@H](CCCCN)n3cc([C@@H](N)[C@H](C)CC)nn3)CC2)nc(N2CCN(C(=O)[C@H](CCC(=O)O)n3cc([C@@H](N)CCCCN)nn3)CC2)n1 returned Glyco luc inh -0.9, RAD52 inh 44.9, MLL AF4-AF9 inh 33.6*, FN deposit inh -3.5 and RAD54 branch -12.2.
Screening N#Cc1c(NCCN)nc(-c2ccco2)c2c1CCCC2 returned Glyco luc inh 32.9*.
For C[C@@H]1CN([C@@H](C)CO)C(=O)c2cc(NS(=O)(=O)c3ccc(Cl)cc3)ccc2O[C@@H]1CN(C)Cc1ccc(C(=O)Nc2ccccc2N)cc1 the results were RAD52 inh -2.2, MLL AF4-AF9 inh -0.5 and RAD54 branch -11.5.
Nc1ccc(N=Nc2ccccc2O)c(N)c1 was read as Glyco luc inh -5.8, RAD52 inh -9.4, MLL AF4-AF9 inh 49.3*, FN deposit inh 2.1 and RAD54 branch -2.5.
For CCCNC(=O)N1C[C@H](C)[C@@H](OC)CN(C)C(=O)c2cc(NC(=O)C3CCC3)ccc2OC[C@@H]1C the results were FN deposit inh -6.0.
`C=CC(=O)Nc1cccc(N(C)c2ccnc(Nc3ccc(N4CCN(C)CC4)cc3)n2)c1` gave Glyco luc inh -11.2 and RAD54 branch 81.5*.
For Cc1ccc2c(c1)[C@H]1[C@H](CO2)[C@H](c2ccccc2)[C@]2(C)C(=O)Nc3ccc(Br)cc3C(=O)N12 the results were Glyco luc inh 30.4*, RAD52 inh -37.6, MLL AF4-AF9 inh -3.0, FN deposit inh 3.0 and RAD54 branch 0.2.
Screening CN(C)C(=O)c1ccc(-c2ccc(C3[C@@H]4CN(C(=O)Cc5ccccc5)C[C@H]3N4)cc2)cc1 (some centres undefined) returned RAD52 inh 0.1, MLL AF4-AF9 inh -7.9 and FN deposit inh 2.6.
C[C@H](CO)N1C[C@H](C)[C@H](CN(C)Cc2ccc(Oc3ccccc3)cc2)Oc2ccc(N(C)C)cc2C1=O was read as RAD52 inh 11.4, MLL AF4-AF9 inh 51.6*, FN deposit inh 1.1 and RAD54 branch -6.2.
Screening CCO[C@H]1OC(C(=O)NCc2ccccc2)=C[C@@H](c2csc3ccccc23)[C@@H]1CCCO returned RAD52 inh 0.1 and MLL AF4-AF9 inh -3.4.
Screening C[C@@H]1CN([C@@H](C)CO)C(=O)c2cc(N(C)C)ccc2O[C@H]1CN(C)Cc1ccccc1 returned RAD52 inh -12.7, MLL AF4-AF9 inh -2.8 and RAD54 branch -0.2.
Screening C[C@@H]1CN([C@H](C)CO)C(=O)c2cccc(NC(=O)C3CCCCC3)c2O[C@@H]1CN(C)S(=O)(=O)c1cccs1 returned RAD52 inh 7.9, MLL AF4-AF9 inh -3.2 and RAD54 branch 13.5.
`NC(=O)c1ccc(Nc2nc(C(N)COCc3ccccc3)cs2)cc1` (centres undefined) gave Glyco luc inh 0.9, RAD52 inh -17.6, MLL AF4-AF9 inh 3.6, FN deposit inh 8.6 and RAD54 branch 6.2.
Cc1ccc(S(=O)(=O)N2C[C@H](O)COC[C@H]3O[C@@H](CC(=O)NCC4CCCCC4)CC[C@@H]32)cc1 was read as RAD52 inh 33.8, MLL AF4-AF9 inh 3.3, FN deposit inh -4.8 and RAD54 branch -9.6.
For C#CCOCCOCCOCCNc1nc(N2CCN(C(=O)C([C@@H](C)O)n3cc([C@@H](N)CCCCN)nn3)CC2)nc(N2CCN(C(=O)[C@H](CCCCN)n3cc([C@@H](N)CC(N)=O)nn3)CC2)n1 (some centres undefined) the results were Glyco luc inh -0.3, RAD52 inh 41.2, MLL AF4-AF9 inh 45.0*, FN deposit inh -1.0 and RAD54 branch -23.4.
For Cc1ccc(S(=O)(=O)N2C[C@H](O)COC[C@@H]3O[C@H](CC(=O)NCC4CCCCC4)CC[C@H]32)cc1 the results were RAD52 inh 54.3*, MLL AF4-AF9 inh 11.3, FN deposit inh -3.7 and RAD54 branch 3.1.
Screening C[C@H]1CN([C@@H](C)CO)S(=O)(=O)c2ccc(C#CC3CCCCC3)cc2O[C@H]1CN(C)C returned RAD52 inh 53.3*, MLL AF4-AF9 inh 12.1, FN deposit inh -4.9 and RAD54 branch 11.1.
Cc1cc(/C=C\c2ccccc2)nc2ccccc12 was read as Glyco luc inh 1.3, RAD52 inh -3.4 and MLL AF4-AF9 inh 26.4*.
`C[C@H](CO)N1C[C@H](C)[C@@H](CN(C)C)Oc2cc(C#CC3CCCCC3)ccc2S1(=O)=O` gave RAD52 inh 39.6, MLL AF4-AF9 inh 9.8, FN deposit inh 1.7 and RAD54 branch 1.9.
For COc1ccc2c3c(n(C)c2c1)[C@H](CO)N(C(=O)C1CC1)CC31CCN(Cc2cccc(F)c2)CC1 the results were RAD52 inh 25.7, MLL AF4-AF9 inh 26.2* and FN deposit inh 9.4.
C[C@@H]1COCn2nncc2CCCC(=O)N1 was read as FN deposit inh 6.9.
`O=Cc1s/c(=N\S(=O)(=O)c2ccccc2)n(CCCCl)c1Cl` gave Glyco luc inh -11.7, RAD52 inh -36.0, MLL AF4-AF9 inh -1.9 and FN deposit inh 52.3*.
Screening COc1cccc(NC(=O)Nc2ccc3c(c2)C(=O)N(C)C[C@@H](OC)[C@@H](C)CN(C)[C@H](C)CO3)c1 returned RAD52 inh 95.0*, MLL AF4-AF9 inh 0.3, FN deposit inh 7.7 and RAD54 branch 13.6.
Screening C[N+]1(C)CC2=Cc3ccccc3CC2C1 (centres undefined) returned Glyco luc inh -3.2, RAD52 inh -9.0, MLL AF4-AF9 inh -1.3 and FN deposit inh 1.6.
Screening CCCC#Cc1cnc2c(c1)C(=O)N([C@@H](C)CO)C[C@@H](C)[C@@H](CN(C)C(=O)c1cccnc1)O2 returned RAD52 inh -3.3, MLL AF4-AF9 inh 0.2, FN deposit inh -7.7 and RAD54 branch -27.7.
`CCCNC(=O)Nc1ccc2c(c1)C(=O)N(C)C[C@@H](OC)[C@@H](C)CN(C(=O)c1ccccc1F)[C@H](C)CO2` gave FN deposit inh 1.8.
O=C(CCN1CCCCC1)NCC[C@@H]1CC[C@H](NC(=O)Cc2cccnc2)[C@H](CO)O1 was read as FN deposit inh -8.4.
`CN(C)c1ccc(Nc2ncnc3ccc(Br)cc23)cc1` gave Glyco luc inh -9.8, RAD52 inh -19.4, MLL AF4-AF9 inh 26.1*, FN deposit inh 6.2 and RAD54 branch -3.0.
Cc1cccc(/C=N/Nc2cc(N3CCOCC3)nc(N3CCOCC3)n2)c1 was read as Glyco luc inh -7.5, RAD52 inh -11.9, MLL AF4-AF9 inh inconclusive and FN deposit inh 35.6*.
For O=C(Nc1ccc(N2CCCCCC2)cc1)c1ccc[nH]1 the results were Glyco luc inh -8.4, RAD52 inh 3.6, MLL AF4-AF9 inh 34.0* and RAD54 branch -2.1.
Screening Fc1ccc(N2CCN(C3=Nc4cccc5cccc3c45)CC2)cc1 returned Glyco luc inh 9.5, RAD52 inh -76.5, MLL AF4-AF9 inh 31.7* and FN deposit inh -4.8.
